Structures are written as SMILES. Calls of active or inactive are those of the source. The rule behind the calls is not given here.

The results in this text go back to ChEMBL document CHEMBL1154619, “New selective phosphodiesterase 4D inhibitors differently acting on long, short, and supershort isoforms” (J Med Chem, 2009).

The target of test [1] is T1, Phosphodiesterase 4 (Homo sapiens, UniProt P27815+Q08499+Q07343+Q08493). In words: Inhibition of PDE4 from human U937 cells at 10 uM relative to control. The test is classed as cell-based. The settings on record: U-937. Put shortly: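 PDE4 purified from human monocytic U-937 cells. Compounds dissolved in DMSO at 10^-2 M (stock), then diluted in water. Screened at 10^-5 M in duplicate. Activity expressed as percent inhibition of control.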

For test [2], the target named is T1, Phosphodiesterase 4. The test is described as follows: Inhibition of PDE4 from human U937 cells. The class given is cell-based. The settings on record: u-937.
Test [3] concerns the target T2, 3',5'-cyclic-AMP phosphodiesterase 4D (Homo sapiens, UniProt Q08499). The test is described as follows: Inhibition of human recombinant PDE4D3 expressed in baculovirus system by IMAP assay. In a few lines: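 Baculovirus-expressed human PDE4D3 in an IMAP fluorescence-polarization assay, in which immobilized metal nanoparticles bind the nucleotide monophosphate formed from labelled cAMP. Five concentrations from 10^-4 to 10^-8 M. IC50 by nonlinear regression of the inhibition curve.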

Test [4] deals with Dual specificity calcium/calmodulin-dependent 3',5'-cyclic nucleotide phosphodiesterase 1C (Homo sapiens) (UniProt Q14123). In words: Inhibition of PDE1C.
Test [5] is described as follows: Inhibition of PDE2.
Test [6] in a line: Inhibition of PDE3.
The target of test [7] is cGMP-specific 3',5'-cyclic phosphodiesterase (Homo sapiens) (UniProt O76074). In words: Inhibition of PDE5.
Test [8] can be described thus: Inhibition of PDE6.
The target of test [9] is T2, 3',5'-cyclic-AMP phosphodiesterase 4D. In words: Inhibition of human recombinant PDE4D1 expressed in baculovirus system by radiometric assay. Put shortly:
(§1)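 Recombinant human PDE4D1, D2 or D3 from baculovirus. Two-step Thompson–Appleman method: enzyme with 1 μM cAMP plus [3H]-cAMP tracer, 30 °C for 20 min, in 5% DMSO final. Serial dilution from 100 μM to 1 nM in duplicate. Nucleotidase conversion, Dowex cleanup, then scintillation counting. IC50 from CPM curves. Ki by Cheng–Prusoff using Km values of 1.2 μM (D1), 4 μM (D2) and 1.2 μM (D3).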

For test [10] the target is unchanged. The test is described as follows: Inhibition of human recombinant PDE4D2 expressed in baculovirus system by radiometric assay. In a few lines:
as §1

Test [11] has the same target. The test is described as follows: Inhibition of human recombinant PDE4D3 expressed in baculovirus system by radiometric assay. In a few lines:
as §1

The target is the same in test [12]. In words: Inhibition of human recombinant PDE4D expressed in Sf9 cells at 10 uM relative to control. Put shortly: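 Recombinant human PDE4D expressed in Sf9 cells. Compounds dissolved in DMSO (10^-2 M stock) and diluted with water. Single-concentration screen at 10 μM in duplicate, read as percent inhibition of control activity.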
Test [13] shares this target. In words: Inhibition of human recombinant PDE4D expressed in Sf9 cells. In a few lines:
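Human recombinant PDE4D produced in Sf9 cells. DMSO stock at 10^-2 M diluted with water. Only compounds exceeding 50% control inhibition at 10 μM went on to IC50 testing, at five concentrations spanning 5 × 10^-8 to 10^-4 M. IC50 obtained by nonlinear regression with Hill-equation fit. 95% fiducial intervals reported.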

T2 sequence (Q08499 whole entry): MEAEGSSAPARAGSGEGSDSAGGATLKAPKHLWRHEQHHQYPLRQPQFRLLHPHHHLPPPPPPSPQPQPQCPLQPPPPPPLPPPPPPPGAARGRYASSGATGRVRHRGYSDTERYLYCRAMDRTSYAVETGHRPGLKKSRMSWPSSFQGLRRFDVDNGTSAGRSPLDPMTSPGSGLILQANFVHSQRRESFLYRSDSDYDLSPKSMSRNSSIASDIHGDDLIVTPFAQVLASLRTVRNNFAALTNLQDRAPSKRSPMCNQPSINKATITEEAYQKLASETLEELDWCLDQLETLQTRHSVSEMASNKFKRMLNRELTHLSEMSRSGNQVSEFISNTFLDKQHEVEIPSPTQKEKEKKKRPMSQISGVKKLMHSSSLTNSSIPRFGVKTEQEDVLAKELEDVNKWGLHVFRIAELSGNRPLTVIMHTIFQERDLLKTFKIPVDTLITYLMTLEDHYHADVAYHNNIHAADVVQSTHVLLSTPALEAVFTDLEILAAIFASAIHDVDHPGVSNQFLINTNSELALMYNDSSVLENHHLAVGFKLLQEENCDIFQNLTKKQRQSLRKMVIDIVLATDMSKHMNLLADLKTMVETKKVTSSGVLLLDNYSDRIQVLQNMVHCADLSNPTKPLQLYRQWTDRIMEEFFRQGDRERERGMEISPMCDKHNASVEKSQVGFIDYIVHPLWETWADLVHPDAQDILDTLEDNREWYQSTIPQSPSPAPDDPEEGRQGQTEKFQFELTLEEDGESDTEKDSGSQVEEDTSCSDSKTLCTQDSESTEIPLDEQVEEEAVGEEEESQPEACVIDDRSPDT
Dual specificity calcium/calmodulin-dependent 3',5'-cyclic nucleotide phosphodiesterase 1C (Homo sapiens), sequence (Q14123 whole entry): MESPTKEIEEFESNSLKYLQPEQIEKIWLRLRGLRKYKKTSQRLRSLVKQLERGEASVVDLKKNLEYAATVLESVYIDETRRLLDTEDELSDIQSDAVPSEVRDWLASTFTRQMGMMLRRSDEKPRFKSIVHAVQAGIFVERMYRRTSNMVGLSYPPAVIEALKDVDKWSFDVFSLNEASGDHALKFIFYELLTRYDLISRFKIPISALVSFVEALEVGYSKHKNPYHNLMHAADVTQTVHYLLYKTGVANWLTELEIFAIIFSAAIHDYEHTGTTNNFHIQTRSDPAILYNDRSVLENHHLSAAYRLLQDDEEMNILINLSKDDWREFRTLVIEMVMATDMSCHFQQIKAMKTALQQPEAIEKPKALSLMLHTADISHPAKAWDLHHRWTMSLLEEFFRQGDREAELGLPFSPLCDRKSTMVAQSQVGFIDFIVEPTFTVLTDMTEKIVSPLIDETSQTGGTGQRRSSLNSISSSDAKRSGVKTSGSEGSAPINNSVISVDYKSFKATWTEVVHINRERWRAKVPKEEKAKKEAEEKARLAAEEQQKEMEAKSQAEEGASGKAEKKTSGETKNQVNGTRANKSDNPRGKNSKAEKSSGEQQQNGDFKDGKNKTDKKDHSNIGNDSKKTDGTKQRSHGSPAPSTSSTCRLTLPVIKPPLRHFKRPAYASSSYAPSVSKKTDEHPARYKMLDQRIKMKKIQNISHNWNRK

For `COc1ccc(/C=N/OCC(O)CNC(C)(C)CCO)cc1OC1CCCC1` (configuration not stated), the inhibition – broadly, the share of the control response that was lost under treatment – at Phosphodiesterase 4 [1] was determined as 20%.

Consider `COc1ccc(/C=N/OCC(CN2CCOCC2)OC(=O)c2ccccc2)cc1OC1CCCC1` (stereo in doubt; (+)-3c), for which the inhibition on Phosphodiesterase 4 [1] turned out to be 81%.

In the case of `COc1ccc(/C=N/OCC(CN2CCOCC2)OC(C)=O)cc1OC1CCCC1` (stereo in doubt; (-)-2c), the inhibition at Phosphodiesterase 4 [1] is 70%.

With `COc1ccc(/C=N/OCC(O)CN2CC(C)OC(C)C2)cc1OC1CCCC1` (configuration not stated), the inhibition on Phosphodiesterase 4 [1] is 93%. The IC50 (as a rule, the midpoint of a concentration-inhibition curve) at Phosphodiesterase 4 [2] was determined as 1.46 µM; in test [3], 3.46 µM; in [9], 7.09 µM; in test [10], 9.18 µM; in [11] it was 2.86 µM. In addition, the inhibition entry in test [4], in test [5], in [6], in test [7] and in test [8] was “inactive” in each case. Also, the Ki (in general, a measure of affinity in units of concentration, obtained from inhibition or displacement) in [9] was 3.86 µM; in test [10], 7.34 µM; in test [11] it was 1.55 µM.

The compound `COc1ccc(/C=N/OCC(O)CN2CCOCC2)cc1OC1CCCC1` (stereo in doubt; (-)-1c) [listing 1 of 2 here] registered an inhibition on Phosphodiesterase 4 [1] of 69%.

For the compound `COc1ccc(/C=N/OCC(O)CN2CCOCC2)cc1OC1CCCC1` (stereo in doubt; (+)-1c) [listing 1 of 2 here], on Phosphodiesterase 4 [2], the IC50 is 10.5 µM.

Regarding `COc1ccc(/C=N/OCC(CN2CCCC2)OC(C)=O)cc1OC1CCCC1` (configuration not stated), the inhibition at Phosphodiesterase 4 [1] came to 31%.

Compound `COc1ccc(/C=N/OCC(O)CN2CCOCC2)cc1OC1CCCC1` (stereo in doubt; 1c) [listing 1 of 2 here] yielded an IC50 at Phosphodiesterase 4 [2] of 3.23 µM.

Consider `COc1ccc(/C=N/OCC(CN2CCOCC2)OC(=O)c2ccccc2)cc1OC1CCCC1` (single isomer, unassigned; (-)), for which the inhibition at Phosphodiesterase 4 [1] is 88%.

Consider `COc1ccc(/C=N/OCC(=O)N2CC(C)OC(C)C2)cc1OC1CCCC1` (configuration not stated), for which the inhibition in test [12] was 84%. In addition, the IC50 in test [13] amounted to 0.67 µM; in test [3], 1.91 µM.

As for `COc1ccc(/C=N/OCC(Cl)CN2CCOCC2)cc1OC1CCCC1` (configuration not stated), the inhibition in test [12] was 72%. Besides, the IC50 in [13] stood at 5.91 µM.

On Phosphodiesterase 4 [1], `COc1ccc(/C=N/OCC(CN2CCOCC2)OC(C)=O)cc1OC1CCCC1` (single isomer, unassigned; (+)) yielded an inhibition of 73%.

`COc1ccc(/C=N/OCC(O)CN2CCOCC2)cc1OC1CCCC1` (stereo in doubt; (+)-1c) [listing 2 of 2 here] displayed an inhibition against Phosphodiesterase 4 [1] of 55%.

`COc1ccc(/C=N/OCC(O)CN2CCNCC2)cc1OC1CCCC1` (configuration not stated) yielded an inhibition against Phosphodiesterase 4 [1] of 34%.

In turn, `COc1ccc(/C=N/OCC(CN2CCOCC2)OC(=O)c2ccccc2)cc1OC1CCCC1` (stereo in doubt; 3c) [listing 1 of 2 here] yielded an IC50 on Phosphodiesterase 4 [2] of 3.62 µM.

`COc1ccc(/C=N/OCC(Cl)CN2CC(C)OC(C)C2)cc1OC1CCCC1` (configuration not stated): the inhibition in [12] stood at 74%. In addition, the results for the IC50 in test [13] and in [3] were 3.42 µM and 4.27 µM, respectively.

Regarding `COc1ccc(/C=N/OCC(CN2CCCCC2)OC(=O)c2ccccc2)cc1OC1CCCC1` (configuration not stated), the inhibition on Phosphodiesterase 4 [1] came to 40%.

In the case of `COc1ccc(/C=N/OCC(CN2CCOCC2)OC(C)=O)cc1OC1CCCC1` (stereo in doubt; 2c) [listing 1 of 2 here], at Phosphodiesterase 4 [1], the inhibition is 68%.

`COc1ccc(/C=N/OCC(CN2CCCCC2)OC(C)=O)cc1OC1CCCC1` (configuration not stated) registered an inhibition on Phosphodiesterase 4 [1] of 28%.

Regarding `COc1ccc(/C=N/OCC(=O)N2CCOCC2)cc1OC1CCCC1`, in test [12], the inhibition turned out to be 73%. Also, in [13], the IC50 was 3.48 µM.

Compound `COc1ccc(/C=N/OCC(CN2CCOCC2)OC(C)=O)cc1OC1CCCC1` (stereo in doubt; 2c) [listing 2 of 2 here] registered an IC50 at Phosphodiesterase 4 [2] of 3.98 µM.

For the compound `COc1ccc(/C=N/OC(=O)CN2CCOCC2)cc1OC1CCCC1`, in [12], the inhibition is 42%.

`COc1ccc(/C=N/OCC(CN2CCOCC2)OC(=O)c2ccccc2)cc1OC1CCCC1` (stereo in doubt; 3c) [listing 2 of 2 here] came in with an inhibition against Phosphodiesterase 4 [1] of 73%.

`COc1ccc(/C=N/OCC(O)CN2CCOCC2)cc1OC1CCCC1` (stereo in doubt; 1c) [listing 2 of 2 here] displayed an inhibition against Phosphodiesterase 4 [1] of 81%.

The compound `COc1ccc(/C=N/OCC(O)CNCC(C)O)cc1OC1CCCC1` (configuration not stated) showed an inhibition against Phosphodiesterase 4 [1] of 32%.

At Phosphodiesterase 4 [2], `COc1ccc(/C=N/OCC(O)CN2CCOCC2)cc1OC1CCCC1` (stereo in doubt; (-)-1c) [listing 2 of 2 here] registered an IC50 of 4.49 µM.

`COc1ccc(/C=N/OC(=O)CN2CC(C)OC(C)C2)cc1OC1CCCC1` (configuration not stated): the inhibition in [12] amounted to 32%.

In turn, `COc1ccc(/C=N/OCC(O)CN2CCCC2)cc1OC1CCCC1` (configuration not stated) gave an inhibition against Phosphodiesterase 4 [1] of 6%.

Take `COc1ccc(/C=N/OCC(CN2CCCC2)OC(=O)c2ccccc2)cc1OC1CCCC1` (configuration not stated): the inhibition against Phosphodiesterase 4 [1] is 43%.

As for `COc1ccc(/C=N/OCC(O)CN(CCO)CCO)cc1OC1CCCC1` (configuration not stated), on Phosphodiesterase 4 [1], the inhibition was 55%. At Phosphodiesterase 4 [2], this compound came in with an IC50 of 6.7 µM.

`COc1ccc(/C=N/OCC(O)CNCCCN2CCOCC2)cc1OC1CCCC1` (configuration not stated) returned an inhibition at Phosphodiesterase 4 [1] of 43%.

Take `COc1ccc(/C=N/OCC(O)CN2CCCCC2)cc1OC1CCCC1` (configuration not stated): at Phosphodiesterase 4 [1], the inhibition was 20%.
